# Assay outcomes from PubChem.
# Hck-Nef inh: inhibitors of human Hck kinase activated by Nef | inhibition, % at 20 µM | P08631 | Recombinant Hck-YEEI plus Nef, Z-Lyte FRET kinase assay | 220,000 tested, 0.68% active;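 active = Hck-Nef kinase inhibition above about 50%, limit read from the data; inactive = inhibition below that limit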;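 also: 0% = DMSO with Hck plus Nef and 100% = Hck alone without Nef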
# Target sequence (P08631 whole entry, looked up): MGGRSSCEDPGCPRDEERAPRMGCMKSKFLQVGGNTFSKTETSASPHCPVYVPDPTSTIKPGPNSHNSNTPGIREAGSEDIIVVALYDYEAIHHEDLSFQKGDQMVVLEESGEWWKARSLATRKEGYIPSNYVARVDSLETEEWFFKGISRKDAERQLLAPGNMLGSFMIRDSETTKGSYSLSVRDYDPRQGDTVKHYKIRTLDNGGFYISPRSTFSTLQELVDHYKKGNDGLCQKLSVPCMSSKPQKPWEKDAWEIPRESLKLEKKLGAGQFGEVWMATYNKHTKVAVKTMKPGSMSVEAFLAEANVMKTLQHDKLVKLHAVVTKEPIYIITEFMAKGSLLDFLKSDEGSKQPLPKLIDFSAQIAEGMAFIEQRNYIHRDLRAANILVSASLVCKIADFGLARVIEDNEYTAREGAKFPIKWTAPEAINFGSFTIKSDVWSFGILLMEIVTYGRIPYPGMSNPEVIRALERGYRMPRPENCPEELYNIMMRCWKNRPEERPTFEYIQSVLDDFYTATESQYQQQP
# RanGTP-Impb inh: inhibitors of RanGTP-importin-beta interaction, primary screen, biochemical, FRET, CFP-Ran, YFP-importin-beta, homogeneous | inhibition, % (concentration not given with the values) | cell-free CFP-Ran/YFP-importin-beta FRET ratio | AID 2216 | 300,000 tested, 1.1% active;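 active = more than half of the replicate wells show a fall in the fluorescence ratio signal beyond about 16%, limit read from the data, passing the limit was not always enough; inconclusive = exactly half of the replicate wells pass the set limit; inactive = fewer than half of replicates pass the limit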;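 also: 0% = DMSO wells and 100% = Ran loaded with GDP instead of GTP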
# Runt-SMMHC FRET: inhibitors of human RUNX1 Runt domain binding to CBFb-SMMHC | 220,000 tested, 0.74% active | Q01196+Q13951 | Cerulean-Runt/Venus-CBFb-SMMHC FRET ratio 530/480, 1 h | inhibition, % at 20 µM;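 active = mean inhibition across duplicate retests at 20 µM reaching about 50%, limit read from the data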;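 also: 0% = DMSO wells and 100% = wells with excess untagged CBFb-SMMHC; inhibitors lower the FRET ratio by blocking Runt binding to CBFb-SMMHC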
# Runt-CBFb FRET: Runt domain-CBFb interaction inhibition. inhibition, % at 20 µM. 220,000 tested, 0.46% active. AID 1496. Cerulean-Runt/Venus-CBFb FRET ratio 530/480, 1 h. Q01196+Q13951;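 active = inhibition over about 50% at 20 µM in the single-dose screen, limit read from the data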;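 also: 0% = DMSO wells and 100% = excess unlabeled CBFb competitor control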
#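 Measured by: fluorescence energy transfer, 422 nm excitation, 530/480 nm emission; test system: Cerulean-tagged RUNX1 Runt domain (FRET donor) fusion protein; buffer or medium: Tris pH 7.5 buffer with BSA; compound: one dose, 20 µM compound, 1% DMSO; times: two 1 h room-temperature incubations shielded from light; benchmarks: unlabeled CBFb 5 µM, positive control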
# * marks the source's active call; other numbers are inactive results; ? = inconclusive; / = no result given. Sampled rows, rich in hits. Any-hit rate of the full collection: about 1.8%.
SMILES,Hck-Nef inh,RanGTP-Impb inh,Runt-SMMHC FRET,Runt-CBFb FRET
CCc1ccccc1NC(=O)/C(C#N)=C/c1ccc(Sc2ccccc2)o1,-0.2,14.2,-44.2,-20.9
CN1C(=O)N(C)c2ccc(C=O)c3cccc1c23,-5.2,-6.3,92.4*,59.4*
O=C(NCCc1ccccc1)[C@@H]1CC=C[C@@H]2CCN(Cc3ccccc3)C(=O)[C@@H]21,/,-0.1,/,/
Cc1ccc(Cl)cc1NC(=O)[C@@H]1CCC(=O)N1C1OC(=O)c2ccccc21 (stereo partly specified),/,-3.5,/,/
Cc1cc(N2C(=O)C(O)=C(C(=O)c3ccc(C)o3)C2c2cccs2)no1 (stereo unspecified),-0.1,9.2,-2.4,4.8
Cc1cccc(-n2c(=O)c(C#N)cc3c(=O)n4ccccc4nc32)c1,199.1*,127.6*,59.0*,19.5
O=C(NCC(=O)N1CCN(c2ccccc2O)CC1)c1cccs1,/,-5.2,/,/
Cc1cccc(C)c1Nc1nnc(SC/C(O)=C(\C#N)c2nc3ccccc3[nH]2)s1,21.6,11.1,23.0,8.9
O=c1[nH]c2ccccc2nc1/C=C/c1ccccc1,4.0,61.2*,87.5*,44.9
CCN1CCc2c(sc(NC(=O)c3ccc(S(=O)(=O)N(CC)c4ccccc4)cc3)c2C(N)=O)C1,/,71.6*,/,/
COc1ccc(/C=N/Nc2cc(C)nc(-n3nc(C)cc3C)n2)cc1,-0.9,-3.2,2.2,-3.6
CCN1CCc2c(sc(NC(=O)c3ccc(S(=O)(=O)N4CCOCC4)cc3)c2C(=O)OC)C1,4.4,3.4,14.2,-0.9
O=c1oc2c(CN3CCCCC3)c(O)ccc2c2c1CCCC2,37.2,8.6,49.6,22.8
COc1ccc(NC(=S)N2CCCCC2c2cccnc2)cc1 (stereo unspecified),9.4,5.3,0.4,-2.1
CC1=C(C#N)C(=O)OC(C)(C)C1,0.2,71.6*,77.8*,31.5
COC(=O)/C(C#N)=C/c1c(N2CCN(c3ccc(OC)cc3)CC2)nc2c(C)cccn2c1=O,/,33.7*,/,/
Cn1c(NNC(=O)c2ccc(C(C)(C)C)cc2)cc(=O)n(C)c1=O,1.3,7.2,77.2*,41.4
CCC(=O)Oc1ccc2c(C)c(Cl)c(=O)oc2c1,109.5*,25.2*,127.2*,82.6*
CC1=CC2=NC(=O)/C(=C\c3cn(C)c4ccccc34)C(=N)N2O1,-18.5,50.4*,87.0*,3.4
O=C(CCC(=O)N/N=C/c1cc(Cl)cc(Cl)c1O)NCc1ccccc1,15.1,43.0*,91.5*,19.8
COc1ccc(CN2C=C3C(=O)C(C)(OC(=O)C4CCCC4)C(=O)C=C3C=C2c2ccsc2)cc1 (stereo unspecified),32.8,-2.3,27.4,5.0
CCN1CCN(C(=O)CS(=O)(=O)Cc2nc(-c3ccc(C)cc3)oc2C)CC1,-2.0,3.0,-1.2,-0.5
CCCCCCc1cc2cc(C(=O)Nc3cccc(OC)c3)c(=O)oc2cc1O,52.6*,156.2*,63.1*,143.1*
O=c1cc(-c2ccc(O)cc2)oc2cc(O)c(C3OC(CO)C(O)C(O)C3O)c(O)c12 (stereo unspecified),-9.4,6.7,86.7*,38.3
COC(=O)c1ccc2nc(Nc3nc4c(F)cc(F)cc4s3)sc2c1,21.5,71.5*,68.9,42.3
SMILES,Hck-Nef inh,RanGTP-Impb inh,Runt-SMMHC FRET,Runt-CBFb FRET
CCN1CCc2c(sc(NC(=O)c3ccc(C(=O)c4ccccc4)cc3)c2C(N)=O)C1,/,8.9,/,/
CC(C)N1CCc2c(sc(NC(=O)c3ccc(S(=O)(=O)N4CCOCC4)cc3)c2C(N)=O)C1,-4.2,48.8*,2.0,-5.2
COCCn1c(N)c(C(=O)OCc2ccccc2)c2nc3ccccc3nc21,24.8,18.0*,64.8*,17.2
CC1N(C(=O)N2CCOCC2)CCN1S(=O)(=O)c1cccc(C(F)(F)F)c1 (stereo unspecified),/,-1.0,/,/
CC(=O)c1cccc(CN2CCCC(CCC(=O)NCc3ccc(C)o3)C2)c1 (stereo unspecified),18.5,-1.3,0.0,3.2
CCC(C)NC(=S)N(CCc1ccccc1)Cc1cc2cc(OC)c(OC)cc2[nH]c1=O (stereo unspecified),4.3,0.7,-7.0,-77.4
Cc1nc2ccc3nc(NC(=O)c4ccco4)sc3c2s1,-0.1,2.2,/,/
CCOC(=O)c1c(NC(=O)Cc2ccccc2)sc2c1CCN(C)C2,/,75.9*,/,/
N#C/C(=C\c1ccc(Cl)cc1)c1nc2ncccc2[nH]1,3.8,36.0*,33.6,16.9
O=C(c1ccccc1)c1cc2ccccc2oc1=O,/,-0.9,/,/
CC1Sc2ccc(S(=O)(=O)N3CCC(C(=O)Nc4cccc(Cl)c4)CC3)cc2NC1=O (stereo unspecified),/,1.6,/,/
C/C(=N\Nc1nc(-c2cc(C)ccc2C)cs1)c1cc2ccccc2oc1=O,2.2,2.9,-7.0,-1.7
O=C(COC(=O)c1ccccc1-n1cnnn1)c1ccc(F)cc1,/,0.5,/,/
Cn1c(CNC(=O)c2ccccc2)nnc1SCC(=O)Nc1nccs1,25.0,-0.4,-3.4,-0.2
COCCNC(=O)c1c(N)n(CCC2=CCCCC2)c2nc3ccccc3nc12,47.8,68.2*,57.8*,38.4
N#Cc1c(-c2ccc(Cl)cc2)c2c([nH]c1=O)-c1ccccc1OC2,36.9,67.9*,81.5*,88.8*
CCCOc1c(Br)cc(C2C3=C(CCCC3=O)N(CC)C3=C2C(=O)CCC3)cc1OC,47.2,95.8*,89.6*,93.7*
Nc1c(S(=O)(=O)c2cccs2)c2nc3ccccc3nc2n1CCc1ccccc1,2.0,?,24.0,9.8
Cc1cccc(C)c1NC(=O)C1=C(O)c2sccc2N(C)S1(=O)=O,26.8,45.8*,59.4*,32.3
Cc1ccc(C(=O)/C=C/c2cn(CN3CCN(C)CC3)c3ccccc23)cc1,1.9,72.5*,-1.0,10.0
COCCCNC(=S)NCCNc1nc2c(C)c(C)ccc2cc1C#N,22.0,/,64.4*,32.4
N=c1c(S(=O)(=O)c2ccc(F)cc2)cc2c(=O)n3ccccc3nc2n1CC1CCCO1 (stereo unspecified),/,175.0*,/,/
COC(=O)Cc1c(C)c2ccc(OC(=O)c3ccccc3)cc2oc1=O,56.0*,10.7,17.4,9.1
COc1ccc(N2C(=O)C3CCCCC3C2=O)cc1NC(=O)c1ccccc1 (stereo unspecified),23.2,0.8,0.1,0.7
CCOc1ccc(S(=O)(=O)N2CCN(C)CC2)c(C)c1C,4.3,0.0,-1.4,-1.7
SMILES,Hck-Nef inh,RanGTP-Impb inh,Runt-SMMHC FRET,Runt-CBFb FRET
CCCCN(C(=O)CNC(=O)c1ccco1)C(C(=O)NC1CCCCC1)c1cccnc1 (stereo unspecified),/,-0.8,/,/
CN1CCc2c(sc(NC(=O)C3CCN(S(=O)(=O)c4cccs4)CC3)c2C(N)=O)C1,/,131.5*,/,/
Oc1ccc(N=C/C=C/c2cccc(Br)c2)cc1-c1nc2ccccc2s1,14.3,37.8*,28.8,23.4
CCCN(CCC)c1ccc(/C=C/c2ccc3cc(OCC)ccc3n2)cc1,-66.9,21.4*,81.6,-20.0
CC(C)c1ccc(/C=C2\Oc3c(ccc(O)c3CN3CCN(C)CC3)C2=O)cc1,-35.5,/,87.5*,-114.4
CCOC(=O)c1c(NC(=O)C(F)(OC)C(F)(F)F)sc2c1CCN(C)C2 (stereo unspecified),9.5,76.4*,61.5*,83.8*
